# “And” between values parts separate entries of the source, which are not always exact repeats. Equal values may be shown once.
# Test system: Fibroblast
# Experiment: Multiplex assay against human fibroblast
# Format: toxicity, cell-based
# Summary of the method: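 Phenotypes for tubulin, mitochondrial mass and membrane permeability are expressed as per cents of healthy-nucleus cells. Cells were stained live at seeding with Hoechst33342, BioTracker Green Microtubule Cytoskeleton Dye, MitoTracker Red and Annexin V Alexa Fluor 680, then imaged after compound addition on a CQ1 microscope at 37°C and 5% CO2. Machine-learning gating in CellPathfinder separated Hoechst high-intensity objects from normal cells, divided normal cells by nuclear state (healthy, pyknosed, fragmented) and divided pyknosed cells into mitotic or apoptotic.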
# [1] = 12 h, 1 µM, compound concentration 1 uM, replicate 1
# [2] = 12 h, 1 µM, compound concentration 1 uM, replicate 2
# [3] = 12 h, 10 µM, compound concentration 10 uM, replicate 1
# [4] = 12 h, 10 µM, compound concentration 10 uM, replicate 2
# [5] = 24 h, 1 µM, compound concentration 1 uM, replicate 1
# [6] = 24 h, 1 µM, compound concentration 1 uM, replicate 2
# [7] = 24 h, 10 µM, compound concentration 10 uM, replicate 1
# [8] = 24 h, 10 µM, compound concentration 10 uM, replicate 2
# [9] = 48 h, 1 µM, compound concentration 1 uM, replicate 1
# [10] = 48 h, 1 µM, compound concentration 1 uM, replicate 2
# [11] = 48 h, 10 µM, compound concentration 10 uM, replicate 1
# [12] = 48 h, 10 µM, compound concentration 10 uM, replicate 2
compound,measurement,setting,value
CN1CCN(Cc2ccc(Nc3ncc(Cl)c(Nc4ccccc4S(=O)(=O)N(C)C)n3)cc2)CC1 [DUBERMATINIB],Population Apoptotic (%),[1],54%
same,Population Fragmented Nuclei (%),[1],27%
same,Population Healthy Nuclei (%),[1],50%
same,Population Hoechst High Intensity Objects (%),[1],12%
same,Population Membrane Permeable-Phenotype (%),[1],41%
same,Population Mitochondria Different-Phenotype (%),[1],3%
same,Population Mitotic Cells (%),[1],45%
same,Population Normal (%),[1],87%
same,Population Pyknosed Nuclei (%),[1],21%
same,Population Tubulin-Different-Phenotype (%),[1],41%
same,Total Cell Count,[1],126
same,Population Apoptotic (%),[2],100%
same,Population Fragmented Nuclei (%),[2],13%
same,Population Healthy Nuclei (%),[2],83%
same,Population Hoechst High Intensity Objects (%),[2],10%
same,Population Membrane Permeable-Phenotype (%),[2],4%
same,Population Mitochondria Different-Phenotype (%),[2],16%
same,Population Mitotic Cells (%),[2],0%
same,Population Normal (%),[2],89%
same,Population Pyknosed Nuclei (%),[2],2%
same,Population Tubulin-Different-Phenotype (%),[2],11%
same,Total Cell Count,[2],65
same,Population Apoptotic (%),[3],72%
same,Population Fragmented Nuclei (%),[3],18%
same,Population Healthy Nuclei (%),[3],57%
same,Population Hoechst High Intensity Objects (%),[3],14%
same,Population Membrane Permeable-Phenotype (%),[3],22%
same,Population Mitochondria Different-Phenotype (%),[3],11%
same,Population Mitotic Cells (%),[3],28%
same,Population Normal (%),[3],85%
same,Population Pyknosed Nuclei (%),[3],23%
same,Population Tubulin-Different-Phenotype (%),[3],56%
same,Total Cell Count,[3],125
same,Population Apoptotic (%),[4],73%
same,Population Fragmented Nuclei (%),[4],45%
same,Population Healthy Nuclei (%),[4],31%
same,Population Hoechst High Intensity Objects (%),[4],9%
same,Population Membrane Permeable-Phenotype (%),[4],28%
same,Population Mitochondria Different-Phenotype (%),[4],38%
same,Population Mitotic Cells (%),[4],26%
same,Population Normal (%),[4],90%
same,Population Pyknosed Nuclei (%),[4],22%
same,Population Tubulin-Different-Phenotype (%),[4],42%
same,Total Cell Count,[4],91
same,Population Apoptotic (%),[5],70%
same,Population Fragmented Nuclei (%),[5],28%
same,Population Healthy Nuclei (%),[5],57%
same,Population Hoechst High Intensity Objects (%),[5],11%
same,Population Membrane Permeable-Phenotype (%),[5],31%
same,Population Mitochondria Different-Phenotype (%),[5],5%
same,Population Mitotic Cells (%),[5],29%
same,Population Normal (%),[5],88%
same,Population Pyknosed Nuclei (%),[5],14%
same,Population Tubulin-Different-Phenotype (%),[5],37%
same,Total Cell Count,[5],137
same,Population Apoptotic (%),[6],0%
same,Population Fragmented Nuclei (%),[6],11%
same,Population Healthy Nuclei (%),[6],83%
same,Population Hoechst High Intensity Objects (%),[6],6%
same,Population Membrane Permeable-Phenotype (%),[6],4%
same,Population Mitochondria Different-Phenotype (%),[6],36%
same,Population Mitotic Cells (%),[6],100%
same,Population Normal (%),[6],93%
same,Population Pyknosed Nuclei (%),[6],4%
same,Population Tubulin-Different-Phenotype (%),[6],14%
same,Total Cell Count,[6],70
same,Population Apoptotic (%),[7],42%
same,Population Fragmented Nuclei (%),[7],23%
same,Population Healthy Nuclei (%),[7],55%
same,Population Hoechst High Intensity Objects (%),[7],15%
same,Population Membrane Permeable-Phenotype (%),[7],12%
same,Population Mitochondria Different-Phenotype (%),[7],16%
same,Population Mitotic Cells (%),[7],57%
same,Population Normal (%),[7],84%
same,Population Pyknosed Nuclei (%),[7],21%
same,Population Tubulin-Different-Phenotype (%),[7],61%
same,Total Cell Count,[7],116
same,Population Apoptotic (%),[8],95%
same,Population Fragmented Nuclei (%),[8],30%
same,Population Healthy Nuclei (%),[8],33%
same,Population Hoechst High Intensity Objects (%),[8],14%
same,Population Membrane Permeable-Phenotype (%),[8],55%
same,Population Mitochondria Different-Phenotype (%),[8],55%
same,Population Mitotic Cells (%),[8],4%
same,Population Normal (%),[8],85%
same,Population Pyknosed Nuclei (%),[8],36%
same,Population Tubulin-Different-Phenotype (%),[8],65%
same,Total Cell Count,[8],87
same,Population Apoptotic (%),[9],62%
same,Population Fragmented Nuclei (%),[9],39%
same,Population Healthy Nuclei (%),[9],46%
same,Population Hoechst High Intensity Objects (%),[9],10%
same,Population Membrane Permeable-Phenotype (%),[9],22%
same,Population Mitochondria Different-Phenotype (%),[9],7%
same,Population Mitotic Cells (%),[9],37%
same,Population Normal (%),[9],89%
same,Population Pyknosed Nuclei (%),[9],13%
same,Population Tubulin-Different-Phenotype (%),[9],40%
same,Total Cell Count,[9],129
same,Population Apoptotic (%),[10],66%
same,Population Fragmented Nuclei (%),[10],30%
same,Population Healthy Nuclei (%),[10],67%
same,Population Hoechst High Intensity Objects (%),[10],4%
same,Population Membrane Permeable-Phenotype (%),[10],24%
same,Population Mitochondria Different-Phenotype (%),[10],5%
same,Population Mitotic Cells (%),[10],33%
same,Population Normal (%),[10],95%
same,Population Pyknosed Nuclei (%),[10],2%
same,Population Tubulin-Different-Phenotype (%),[10],41%
same,Total Cell Count,[10],115
same,Population Apoptotic (%),[11],53%
same,Population Fragmented Nuclei (%),[11],39%
same,Population Healthy Nuclei (%),[11],36%
same,Population Hoechst High Intensity Objects (%),[11],13%
same,Population Membrane Permeable-Phenotype (%),[11],31%
same,Population Mitochondria Different-Phenotype (%),[11],21%
same,Population Mitotic Cells (%),[11],46%
same,Population Normal (%),[11],86%
same,Population Pyknosed Nuclei (%),[11],24%
same,Population Tubulin-Different-Phenotype (%),[11],73%
same,Total Cell Count,[11],122
same,Population Apoptotic (%),[12],50%
same,Population Fragmented Nuclei (%),[12],43%
same,Population Healthy Nuclei (%),[12],44%
same,Population Hoechst High Intensity Objects (%),[12],16%
same,Population Membrane Permeable-Phenotype (%),[12],32%
same,Population Mitochondria Different-Phenotype (%),[12],19%
same,Population Mitotic Cells (%),[12],50%
same,Population Normal (%),[12],83%
same,Population Pyknosed Nuclei (%),[12],11%
same,Population Tubulin-Different-Phenotype (%),[12],48%
same,Total Cell Count,[12],83
C#Cc1cccc(Nc2ncnc3cc(OCCOC)c(OCCOC)cc23)c1 [ERLOTINIB],Population Apoptotic (%),[3],59% and 66%
same,Population Fragmented Nuclei (%),[3],22% and 24% and 20%
same,Population Healthy Nuclei (%),[3],35% and 58% and 62%
same,Population Hoechst High Intensity Objects (%),[3],10% and 11% and 15%
same,Population Mitotic Cells (%),[3],40% and 33% and 29%
same,Population Normal (%),[3],89% and 88% and 84%
same,Population Pyknosed Nuclei (%),[3],41% and 16%
same,Total Cell Count,[3],125 and 263 and 267
same,Population Membrane Permeable-Phenotype (%),[4],10% and 9% and 13%
same,Population Normal (%),[4],57% and 66% and 91%
same,Population Apoptotic (%),[7],60% and 66%
same,Population Fragmented Nuclei (%),[7],23% and 27% and 21%
same,Population Healthy Nuclei (%),[7],46% and 52% and 60%
same,Population Hoechst High Intensity Objects (%),[7],22% and 12% and 19%
same,Population Mitotic Cells (%),[7],40% and 39% and 33%
same,Population Normal (%),[7],77% and 87% and 80%
same,Population Pyknosed Nuclei (%),[7],30% and 19% and 18%
same,Total Cell Count,[7],127 and 268 and 287
same,Population Apoptotic (%),[8],100% and 57% and 75%
same,Population Hoechst High Intensity Objects (%),[8],28% and 38%
same,Population Normal (%),[8],71% and 61%
same,Population Pyknosed Nuclei (%),[8],10% and 16%
same,Population Apoptotic (%),[11],87%
same,Population Fragmented Nuclei (%),[11],41%
same,Population Healthy Nuclei (%),[11],41%
same,Population Hoechst High Intensity Objects (%),[11],16%
same,Population Membrane Permeable-Phenotype (%),[11],23%
same,Population Mitochondria Different-Phenotype (%),[11],33%
same,Population Mitotic Cells (%),[11],12%
same,Population Normal (%),[11],83%
same,Population Pyknosed Nuclei (%),[11],17%
same,Population Tubulin-Different-Phenotype (%),[11],89%
same,Total Cell Count,[11],113
same,Population Apoptotic (%),[12],50%
same,Population Fragmented Nuclei (%),[12],28%
same,Population Healthy Nuclei (%),[12],62%
same,Population Hoechst High Intensity Objects (%),[12],23%
same,Population Membrane Permeable-Phenotype (%),[12],19%
same,Population Mitochondria Different-Phenotype (%),[12],19%
same,Population Mitotic Cells (%),[12],50%
same,Population Normal (%),[12],76%
same,Population Pyknosed Nuclei (%),[12],9%
same,Population Tubulin-Different-Phenotype (%),[12],95%
same,Total Cell Count,[12],86

# Reference: ChEMBL document CHEMBL4689842, “EUbOPEN Chemogenomics Library wave 1” (2021)
